The target of series [1] is T1, Glucocorticoid receptor (Homo sapiens) (UniProt P04150).
T1 sequence (whole entry): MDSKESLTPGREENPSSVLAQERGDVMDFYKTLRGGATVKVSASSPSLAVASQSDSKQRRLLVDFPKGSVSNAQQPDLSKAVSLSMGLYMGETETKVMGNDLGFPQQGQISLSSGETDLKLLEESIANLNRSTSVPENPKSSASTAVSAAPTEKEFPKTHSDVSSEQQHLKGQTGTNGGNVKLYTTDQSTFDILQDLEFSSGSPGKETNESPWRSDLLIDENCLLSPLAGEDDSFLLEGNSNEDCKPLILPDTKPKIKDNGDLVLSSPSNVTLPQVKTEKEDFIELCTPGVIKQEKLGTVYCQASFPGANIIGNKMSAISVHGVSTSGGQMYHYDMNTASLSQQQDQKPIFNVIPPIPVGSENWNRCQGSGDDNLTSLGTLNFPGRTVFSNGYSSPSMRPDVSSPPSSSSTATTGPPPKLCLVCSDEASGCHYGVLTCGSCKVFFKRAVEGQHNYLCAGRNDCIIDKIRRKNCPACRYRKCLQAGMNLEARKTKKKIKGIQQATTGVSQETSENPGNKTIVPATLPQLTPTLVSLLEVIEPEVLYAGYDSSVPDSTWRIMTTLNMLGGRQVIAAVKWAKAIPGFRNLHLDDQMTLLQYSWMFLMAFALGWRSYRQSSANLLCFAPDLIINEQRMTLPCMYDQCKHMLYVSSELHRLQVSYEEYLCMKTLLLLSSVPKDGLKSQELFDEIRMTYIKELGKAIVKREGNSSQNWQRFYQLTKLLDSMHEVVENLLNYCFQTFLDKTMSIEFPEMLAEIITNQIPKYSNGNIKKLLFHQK
Briefly: Inhibition of [3H]dexamethasone binding to glucocorticoid receptor of human blood mononuclear cells. In a few lines: (§1)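 PBMC isolated from human blood by histopaque gradient; 1×10^6 cells in RPMI with 1% glutamine given 50 nM [3H]dexamethasone plus compound at 1 μM (from 10 mM DMSO stock; control 0.1% DMSO), 1 h at 37 °C. Four ice-cold PBS washes, bound label by scintillation minus nonspecific binding; fmol/mL and % specific displacement; n = 3.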

Series [2] has as its target T1, Glucocorticoid receptor (Homo sapiens). Put plainly: Displacement of [3H]dexamethasone from glucocorticoid receptor of human blood mononuclear cells at 1 uM. The method in brief:
as §1

The nature of series [3]: Water solubility was determined. The series is classed as ADME. The method in brief:
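Excess compound stirred in pH 7.4 phosphate buffer 3 h (25 °C), filtered 0.45 μm; saturated solution absorbance read at each compound's UV maximum and concentration derived against a standard solution; reported in mM.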

The next series is filed under the species Mus musculus. Briefly: Compound was tested for the inhibition of neutrophil (PMN) extravasation in the zymosan-induced peritonitis mouse. Further details: unit: PMN per peritoneal cavity. It is filed as functional. In a few lines: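 Mice dosed i.p. at 13.8 μmol/kg (equimolar to 5 mg/kg prednisolone) 1 h before i.p. zymosan (1 mg in 0.5 mL saline); vehicle peanut oil. Polymorphonuclear cells recruited per peritoneal cavity counted at 4 h; % inhibition vs vehicle group; mean ± SEM, n = 5 mice/group; ANOVA with Bonferroni.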

In brackets after ≈: the same amount, converted by molar mass.

`C[C@]12C=CC(=O)C=C1CCC1C2[C@@H](O)C[C@@]2(C)C1CC[C@]2(O)C(=O)COC(=O)CN1CCC(CCCO[N+](=O)[O-])CC1` (some centres undefined) showed a [3H]dexamethasone bound in series [1] of 2.3 fmol/mL. In series [2], this molecule had a Displacement of 81%. Also, the concentration in solution in series [3] (solubility) was 150 µM (≈ 88.3 µg/mL).

The molecule `C[C@]12C=CC(=O)C=C1CC[C@@H]1[C@@H]2[C@@H](O)C[C@@]2(C)[C@H]1CC[C@]2(O)C(=O)CO` [PREDNISOLONE] yielded a [3H]dexamethasone bound in series [1] of 5.5 fmol/mL. In series [2], the Displacement came out at 56%. Also, the solubility in series [3] stood at 270 µM (≈ 97.3 µg/mL).

In series [1], `C[C@]12C=CC(=O)C=C1CCC1C2[C@@H](O)C[C@@]2(C)C1CC[C@]2(O)C(=O)COC(=O)CCCO[N+](=O)[O-]` (some centres undefined) gave a [3H]dexamethasone bound of 1.6 fmol/mL. In addition, in series [2], the Displacement amounted to 87%. In the series filed under Mus musculus, this molecule showed an Activity of 9100000.

`C[C@]12C=CC(=O)C=C1CCC1C2[C@@H](O)C[C@@]2(C)C1CC[C@]2(O)C(=O)COC(=O)c1cccc(CO[N+](=O)[O-])c1` (some centres undefined): in series [1], the [3H]dexamethasone bound was 19.8 fmol/mL.

In series [1], `C[C@]12C=CC(=O)C=C1CCC1C2[C@@H](O)C[C@@]2(C)C1CC[C@]2(O)C(=O)COC(=O)CN1CCN(CCCO[N+](=O)[O-])CC1` (some centres undefined) displayed a [3H]dexamethasone bound of 2.1 fmol/mL. Further, the Displacement in series [2] stood at 83%. For the same molecule, the Activity in the series filed under Mus musculus is 7800000. In addition, the solubility in series [3] amounted to 53300 µM (≈ 31400 µg/mL).

Regarding `C[C@]12C=CC(=O)C=C1CCC1C2[C@@H](O)C[C@@]2(C)C1CC[C@]2(O)C(=O)COC(=O)c1ccccc1CO[N+](=O)[O-]` (some centres undefined), the [3H]dexamethasone bound in series [1] was found to be 8.7 fmol/mL. Besides, the Displacement in series [2] was found to be 30%.

The molecule `C[C@]12C=CC(=O)C=C1CCC1C2[C@@H](O)C[C@@]2(C)C1CC[C@]2(O)C(=O)COC(=O)CN1CCC(CCO[N+](=O)[O-])CC1` (some centres undefined) registered a [3H]dexamethasone bound in series [1] of 1.7 fmol/mL. The Displacement in series [2] was determined as 86%. In series [3], the concentration in solution (solubility) came to 710 µM (≈ 408 µg/mL).

In the case of `C[C@]12C=CC(=O)C=C1CCC1C2[C@@H](O)C[C@@]2(C)C1CC[C@]2(O)C(=O)COC(=O)CN1CCN(CCO[N+](=O)[O-])CC1` (some centres undefined), the [3H]dexamethasone bound in series [1] was found to be 4.2 fmol/mL. Moreover, the Displacement in series [2] was 66%. Also, in the series listed under Mus musculus, the Activity amounted to 9000000. This molecule came in with a solubility in series [3] of 21300 µM (≈ 12300 µg/mL).

For `C[C@]12C=CC(=O)C=C1CCC1C2[C@@H](O)C[C@@]2(C)C1CC[C@]2(O)C(=O)COC(=O)c1ccc(CO)cc1` (some centres undefined), the [3H]dexamethasone bound in series [1] was 5.3 fmol/mL. The molecule also displayed a Displacement in series [2] of 57%.

As to `C[C@]12C=CC(=O)C=C1CCC1C2[C@@H](O)C[C@@]2(C)C1CC[C@]2(O)C(=O)COC(=O)c1ccc(CO[N+](=O)[O-])cc1` (some centres undefined), the [3H]dexamethasone bound in series [1] turned out to be 6.6 fmol/mL. In series [2], this molecule had a Displacement of 47%. Besides, the Activity in the series listed under Mus musculus was 4100000. Besides, in series [3], the solubility was found to be 7 µM (≈ 3.78 µg/mL).

Usually solubility stands for the dissolved amount per volume that the medium holds.

These data come from ChEMBL document CHEMBL1148400, “Synthesis of nitro esters of prednisolone, new compounds combining pharmacological properties of both glucocorticoids and nitric oxide” (J Med Chem, 2004).
